# Legend:
# Staphylococcus aureus = assay: Antimicrobial activity against Staphylococcus aureus ATCC 11632 after 24 hrs by broth microdilution method; assay type: functional; conditions: ATCC 11632, 24 h
# How it was run: (§1)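 Broth microdilution in tubes. Compounds were dissolved at 10 mg in 1 mL DMSO and diluted in Mueller-Hinton Broth for bacteria or Sabouraud Liquid Medium for yeasts and A. niger. Final concentrations were 1–500 µg/mL (1, 2, 4, 8, 16, 31.25, 62.5, 125, 250, 500), with DMSO at most 1% v/v. Inoculum was 10^5 cfu/mL, incubated at 37 °C for 24 h. MIC was the lowest concentration giving complete growth inhibition. Media and media-plus-DMSO served as growth controls.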
# Enterococcus faecalis = assay: Antimicrobial activity against Streptococcus faecalis ATCC 14506 after 24 hrs by broth microdilution method; assay type: functional; conditions: ATCC 14506, 24 h; how it was run: as §1
# Bacillus subtilis = assay: Antimicrobial activity against Bacillus subtilis ATCC 60511 after 24 hrs by broth microdilution method; assay type: functional; conditions: ATCC 60511, 24 h; how it was run: as §1
# Klebsiella pneumoniae = assay: Antimicrobial activity against Klebsiella pneumoniae ATCC 10031 after 24 hrs by broth microdilution method; assay type: functional; conditions: ATCC 10031, 24 h; how it was run: as §1
# Escherichia coli = assay: Antimicrobial activity against Escherichia […] after 24 hrs by broth microdilution method; assay type: functional; how it was run: as §1
# Pseudomonas aeruginosa = assay: Antimicrobial activity against Pseudomonas aeruginosa ATCC 10145 after 24 hrs by broth microdilution method; assay type: functional; conditions: ATCC 10145, 24 h; how it was run: as §1
# Saccharomyces cerevisiae = assay: Antimicrobial activity against Saccharomyces cerevisiae ATCC 9763 after 24 hrs by broth microdilution method; assay type: functional; conditions: ATCC 9763, 24 h; how it was run: as §1
# Candida tropicalis = assay: Antimicrobial activity against Candida tropicalis ATCC 1369 after 24 hrs by broth microdilution method; assay type: functional; conditions: ATCC 1369, 24 h; how it was run: as §1
# Aspergillus niger = assay: Antimicrobial activity against Aspergillus niger ATCC 6275 after 24 hrs by broth microdilution method; assay type: functional; conditions: ATCC 6275, 24 h; how it was run: as §1
# [1] = system: Mycobacterium tuberculosis; assay: Antitubercular activity against Mycobacterium tuberculosis H37Rv after 21 days by broth dilution assay; assay type: functional; conditions: 504 h
# How it was run: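 H37Rv frozen stock in Middlebrook 7H9 broth with 10% albumin-dextrose-catalase and 0.2% glycerol, thawed and diluted to 10⁵ cfu mL⁻¹. Compounds dissolved in DMSO, diluted in broth (final DMSO 1.3%). U-tubes inoculated, incubated 37 °C for 21 days. Growth scored visually against drug-free and inoculum-free controls and isoniazid. MIC = lowest concentration inhibiting […] of starting population.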
# A549 = assay: Cytotoxicity against human A549 cell at 250 uM by MTT assay relative to control; assay type: cell-based; conditions: a549, 250 µM
# How it was run: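 A549 lung adenocarcinoma cells were grown with 10% and 0.2% FBS. Compounds were held as 10 mM DMSO stocks and diluted in culture medium; cells were treated at 250 µM. Viability was read by MTT reduction against untreated cells and a DMSO vehicle control. The work was done as two experiments, each with triplicate readings.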
SMILES,MIC (Staphylococcus aureus) [µg/mL],MIC (Enterococcus faecalis) [µg/mL],MIC (Bacillus subtilis) [µg/mL],MIC (Klebsiella pneumoniae) [µg/mL],MIC (Escherichia coli) [µg/mL],MIC (Pseudomonas aeruginosa) [µg/mL],MIC (Saccharomyces cerevisiae) [µg/mL],MIC (Candida tropicalis) [µg/mL],MIC (Aspergillus niger) [µg/mL],MIC [1] [µg/mL],Activity (A549) [%]
CC(=O)N1N=C(c2nc(C(C)C)cs2)OC1c1cccc(Cl)c1Cl (stereo not drawn),125,16,16,125,125,31.2,16,16,31.2,62.5,
CC(C)c1csc(-c2nnc(S)n2N)n1,125,31.2,8,31.2,31.2,16,16,8,8,8,50
C/C(=N/NC(=O)c1nc(C(C)C)cs1)c1ccc(O)cc1,125,125,250,250,125,125,31.2,31.2,125,125,
NNC(=O)c1ccncc1 [ISONIAZID],,,,,,,,,,0.25,
COc1cc(/C=N/NC(=O)c2nc(C(C)C)cs2)cc(OC)c1OC,500,250,125,125,125,31.2,125,62.5,31.2,125,
OC(Cn1cncn1)(Cn1cncn1)c1ccc(F)cc1F [FLUCONAZOLE],,,,,,,≤ 1,≤ 1,≤ 1,,
COc1cc(C2OC(c3nc(C(C)C)cs3)=NN2C(C)=O)cc(OC)c1OC (stereo not drawn),62.5,16,16,31.2,31.2,16,31.2,16,16,31.2,50
CC(C)c1csc(C(=O)N/N=C/c2ccccc2)n1,500,125,125,125,31.2,16,62.5,62.5,31.2,250,
CCn1cc(C(=O)O)c(=O)c2cc(F)c(N3CCNCC3)cc21 [NORFLOXACIN],≤ 5,≤ 5,≤ 1,≤ 1,≤ 1,≤ 5,,,,,
O=C(O)c1cn(C2CC2)c2cc(N3CCNCC3)c(F)cc2c1=O [CIPROFLOXACIN],≤ 5,≤ 5,≤ 1,≤ 1,≤ 1,≤ 5,,,,,
C/C(=N/NC(=O)c1nc(C(C)C)cs1)c1ccc(Br)cc1,250,250,125,125,250,125,31.2,125,125,31.2,
CC(C)c1csc(C(=O)N/N=C/c2ccc(N(C)C)cc2)n1,250,125,125,125,31.2,31.2,250,125,62.5,125,
CC(C)c1csc(C(=O)NN)n1,250,125,250,250,125,125,250,500,125,125,
CC(C)c1csc(-c2nnc(S)o2)n1,125,31.2,16,16,31.2,31.2,31.2,16,31.2,8,
